Papp B→A, IC50 and Tmax data for 1 molecule are collected here from ChEMBL document CHEMBL4196128 (ACS Med Chem Lett, 2018).

Series [1] can be described thus: Apparent permeability across basolateral to apical side in human Caco2 cells. The conditions noted are these: Caco-2, read-out: permeability. It counts as ADME, cell-based. Background: Caco-2 cells form a polarised layer with tight junctions and transporters.
The target of another series is Cytochrome P450 2C9 (Homo sapiens, UniProt P11712). Put plainly: Inhibition of CYP2C9 (unknown origin) co-incubated with substrate. It counts as ADME.
In another series the test system is HT-29. Put plainly: Antiproliferative activity against human HT-29 cells harboring BRAF V600E/D mutant measured after 4 days. It counts as functional, cell-based. The conditions noted are these: HT-29, 96 h.
The nature of series [2]: Tmax in Beagle dog at 30 mg/kg, po. It counts as ADME, organism-based, Canis lupus familiaris. The conditions noted are these: in vivo. The procedure, abridged: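 Oral dosing in male CD1 mice (30 mg/kg, n = 27), Sprague–Dawley rats (10 mg/kg, n = 3), beagle dogs (30 mg/kg, n = 3) and cynomolgus monkeys (10 mg/kg, n = 3). Mean Tmax was read from plasma concentration–time data. Bioavailability was derived from oral AUC(0–∞) compared with intravenous AUC.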

Molecules are shown by their SMILES. Some results are limits rather than exact numbers.

Sequence of Cytochrome P450 2C9 (P11712 whole entry): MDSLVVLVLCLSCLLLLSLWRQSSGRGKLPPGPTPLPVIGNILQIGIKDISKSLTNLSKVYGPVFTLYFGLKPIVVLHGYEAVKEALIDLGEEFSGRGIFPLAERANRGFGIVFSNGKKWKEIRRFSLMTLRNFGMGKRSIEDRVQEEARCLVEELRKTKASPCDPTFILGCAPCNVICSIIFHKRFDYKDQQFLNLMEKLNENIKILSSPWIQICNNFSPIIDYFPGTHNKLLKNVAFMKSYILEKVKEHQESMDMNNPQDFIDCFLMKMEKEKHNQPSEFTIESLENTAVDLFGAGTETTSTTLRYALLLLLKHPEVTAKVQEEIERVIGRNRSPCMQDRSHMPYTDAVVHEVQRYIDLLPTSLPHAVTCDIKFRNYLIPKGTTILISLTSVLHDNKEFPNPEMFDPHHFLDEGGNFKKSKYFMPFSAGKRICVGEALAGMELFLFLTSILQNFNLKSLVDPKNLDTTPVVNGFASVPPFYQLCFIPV

Take `CS[C@@]1(C(=O)Nc2ccc3[nH]nc(-c4ccc(OC(C)C)nc4)c3c2)CCN(CC(=O)N2CC=C(c3ccc(-c4ncn(C)n4)cc3)CC2)C1` [MK-8353]: the Papp B→A in series [1] is 40 ×10⁻⁶ cm/s. The concentration for half-maximal inhibition (IC50) (as a rule, the concentration at which inhibition is half-maximal) on Cytochrome P450 2C9 was above 5000 nM; in the series with HT-29, 51 nM. Besides, the Tmax (as a rule, the time at which the peak concentration occurs) in series [2] is 4 h.
